From ChEMBL document CHEMBL3600364, “Modification of N-(6-(2-methoxy-3-(4-fluorophenylsulfonamido)pyridin-5-yl)-[1,2,4]triazolo[1,5-a]pyridin-2-yl)acetamide as PI3Ks inhibitor by replacement of the acetamide group with alkylurea” (Bioorg Med Chem, 2015)

What was measured:
HCT-116 [1] = test: Cytotoxicity against human HCT116 cells after 72 hrs by MTT assay; format: functional, cell-based; settings: HCT-116, 72 h
Outline: (§1)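 Cells (1500–4000/well) were plated for 24 h, then exposed to serial concentrations for 72 h at 1% DMSO final. MTT was added for 4 h, formazan dissolved in DMSO, and OD read at 490 nm. IC50 (μM) came from three experiments run in triplicate.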

MCF7 = test: Cytotoxicity against human MCF7 cells after 72 hrs by MTT assay; format: functional, cell-based; settings: MCF7, 72 h; outline: as §1
U-87 MG = test: Cytotoxicity against human U87MG cells after 72 hrs by MTT assay; format: functional, cell-based, U-87MG ATCC; outline: as §1
A549 = test: Cytotoxicity against human A549 cells after 72 hrs by MTT assay; format: functional, cell-based; settings: A549, 72 h; outline: as §1
[2] = target: T1, Phosphatidylinositol 4,5-bisphosphate 3-kinase catalytic subunit alpha isoform (Homo sapiens, UniProt P42336); test: Inhibition of PI3Kalpha (unknown origin) assessed as reduction of ATP level after 40 mins by luciferase based luminescence assay
[3] = target: T2, Phosphatidylinositol 4,5-bisphosphate 3-kinase catalytic subunit delta isoform (Homo sapiens, UniProt O00329); test: Inhibition of PI3Kdelta (unknown origin) assessed as reduction of ATP level after 40 mins by luciferase based luminescence assay
T2 sequence (O00329 whole entry): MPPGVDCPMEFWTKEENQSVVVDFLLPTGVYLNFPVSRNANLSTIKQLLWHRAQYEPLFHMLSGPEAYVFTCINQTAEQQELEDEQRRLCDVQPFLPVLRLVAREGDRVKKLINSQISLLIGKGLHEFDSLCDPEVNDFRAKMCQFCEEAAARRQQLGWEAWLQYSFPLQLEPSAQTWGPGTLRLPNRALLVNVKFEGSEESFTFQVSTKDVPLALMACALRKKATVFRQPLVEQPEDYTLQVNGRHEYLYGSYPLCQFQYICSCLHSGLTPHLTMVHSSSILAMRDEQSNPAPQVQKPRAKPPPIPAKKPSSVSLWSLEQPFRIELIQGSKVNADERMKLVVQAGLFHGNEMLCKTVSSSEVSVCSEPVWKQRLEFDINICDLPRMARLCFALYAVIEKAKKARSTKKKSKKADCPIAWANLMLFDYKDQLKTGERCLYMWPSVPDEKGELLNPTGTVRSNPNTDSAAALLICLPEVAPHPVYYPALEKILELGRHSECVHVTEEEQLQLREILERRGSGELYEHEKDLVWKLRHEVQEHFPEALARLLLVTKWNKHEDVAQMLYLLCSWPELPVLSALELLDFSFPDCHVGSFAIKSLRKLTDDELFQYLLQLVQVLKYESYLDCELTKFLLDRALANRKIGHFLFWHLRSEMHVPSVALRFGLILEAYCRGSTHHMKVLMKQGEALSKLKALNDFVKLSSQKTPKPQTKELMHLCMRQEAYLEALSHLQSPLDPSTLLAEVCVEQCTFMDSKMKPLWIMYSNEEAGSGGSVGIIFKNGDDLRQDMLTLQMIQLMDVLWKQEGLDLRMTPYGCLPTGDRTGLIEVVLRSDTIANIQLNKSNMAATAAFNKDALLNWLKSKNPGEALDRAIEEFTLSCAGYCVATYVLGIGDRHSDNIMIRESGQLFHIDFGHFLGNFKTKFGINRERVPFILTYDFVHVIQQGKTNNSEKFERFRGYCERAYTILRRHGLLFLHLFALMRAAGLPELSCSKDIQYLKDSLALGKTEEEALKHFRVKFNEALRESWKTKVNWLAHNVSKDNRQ
Outline: (§2)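 Each enzyme was tested separately: PI3Kα (p110α/p85α), β (p110β/p85α), γ (p110γ/PIK3R5), δ (p110δ/p85α) or mTOR, with L-α-phosphatidylinositol substrate. […] was measured by luciferase luminescence. Inhibition was normalized to no-compound and no-enzyme controls, and IC50 obtained from dose-response fits.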

[4] = target: Serine/threonine-protein kinase mTOR (Homo sapiens, UniProt P42345); test: Inhibition of mTOR (unknown origin) assessed as reduction of ATP level after 40 mins by luciferase based luminescence assay; outline: as §2
[5] = target: T1, Phosphatidylinositol 4,5-bisphosphate 3-kinase catalytic subunit alpha isoform; test: Ratio of BEZ235 IC50 to compound IC50 for PI3Kalpha (unknown origin) assessed as reduction of ATP level after 40 mins by luciferase based luminescence assay
[6] = Acute toxicity in po dosed mouse; format: organism-based; settings: in vivo
Outline: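 Mouse acute oral toxicity (20.1 ± 1.9 g) by up-and-down procedure per OECD guideline 425. Compound dissolved in NMP, diluted with PEG400 and H2O (NMP/PEG400/H2O 1:8:1 v/v), given orally. Starting dose 50 mg/kg or 100 mg/kg depending on compound, slope factor sigma 0.12. Dosing stopped per AOT425StatPgm stopping rules.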

[7] = Ratio of compound LD50 to compound B LD50 for po dosed mouse; format: ADME, organism-based; settings: in vivo
CCRF S-180 [8] = test: Antitumor activity against mouse S180 cells xenografted in mouse assessed as inhibition of tumor growth at 5 mg/kg, po […] for 8 days relative to control; format: functional; settings: CCRF S-180, po, 192 h, read-out: GI
Outline: (§3)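 Mice (20.3 ± 1.6 g) were given 3×10^6 S180 cells subcutaneously in the flank and randomized the next day into groups of 8. Dosing was oral, once daily for 8 days, in NMP/PEG400/H₂O (1:6:3), with a solvent-only group as control. Body weight was recorded daily. On day 9, tumors were excised and weighed, and tumor-weight inhibitory ratio was calculated.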

CCRF S-180 [9] = test: Antitumor activity against mouse S180 cells xenografted in mouse assessed as inhibition of tumor growth at 10 mg/kg, po […] for 8 days relative to control; format: functional; settings: CCRF S-180, po, 192 h, read-out: GI; outline: as §3
CCRF S-180 [10] = test: Antitumor activity against mouse S180 cells xenografted in mouse assessed as inhibition of tumor growth at 30 mg/kg, po […] for 8 days relative to control; format: functional; settings: CCRF S-180, po, 192 h, read-out: GI; outline: as §3
Mus musculus = test: Toxicity in mouse S180 cells xenografted in mouse assessed as change in body weight at 5 to 30 mg/kg, po qd for 8 days; format: organism-based, CCRF S-180; settings: in vivo, 192 h; outline: as §3
HCT-116 [11] = test: Ratio of BEZ235 IC50 to compound IC50 for human HCT116 cells; format: functional

T1 sequence (P42336 whole entry, canonical isoform): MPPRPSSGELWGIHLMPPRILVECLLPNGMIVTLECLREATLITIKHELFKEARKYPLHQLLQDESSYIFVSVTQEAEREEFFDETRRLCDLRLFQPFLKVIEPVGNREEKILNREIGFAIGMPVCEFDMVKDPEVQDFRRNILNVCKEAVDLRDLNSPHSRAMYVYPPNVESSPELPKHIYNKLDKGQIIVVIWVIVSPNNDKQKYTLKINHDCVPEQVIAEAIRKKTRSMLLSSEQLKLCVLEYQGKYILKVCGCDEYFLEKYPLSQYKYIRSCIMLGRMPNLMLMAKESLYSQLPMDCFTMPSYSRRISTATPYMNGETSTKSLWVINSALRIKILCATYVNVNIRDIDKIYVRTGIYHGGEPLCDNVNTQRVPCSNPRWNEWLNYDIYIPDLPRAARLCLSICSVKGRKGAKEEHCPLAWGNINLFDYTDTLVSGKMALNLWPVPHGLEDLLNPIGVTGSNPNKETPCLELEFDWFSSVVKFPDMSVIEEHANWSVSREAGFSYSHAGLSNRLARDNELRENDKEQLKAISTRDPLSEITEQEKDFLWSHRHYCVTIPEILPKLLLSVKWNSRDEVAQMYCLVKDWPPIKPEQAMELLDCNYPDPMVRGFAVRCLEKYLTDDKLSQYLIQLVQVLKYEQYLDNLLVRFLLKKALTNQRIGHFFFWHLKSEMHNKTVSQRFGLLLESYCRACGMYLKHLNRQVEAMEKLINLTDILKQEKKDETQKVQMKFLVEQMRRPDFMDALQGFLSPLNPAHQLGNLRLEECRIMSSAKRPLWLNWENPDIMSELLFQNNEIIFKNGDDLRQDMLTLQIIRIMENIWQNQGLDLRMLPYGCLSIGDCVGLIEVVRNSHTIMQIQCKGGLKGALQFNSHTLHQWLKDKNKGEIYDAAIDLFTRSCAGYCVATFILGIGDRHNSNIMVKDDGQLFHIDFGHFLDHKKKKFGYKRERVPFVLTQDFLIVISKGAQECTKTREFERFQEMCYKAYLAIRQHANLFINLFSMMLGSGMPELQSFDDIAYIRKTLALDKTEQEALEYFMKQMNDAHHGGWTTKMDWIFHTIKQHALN

Structure (SMILES)	IC50 (HCT-116 [1]) [nM]	IC50 (MCF7) [nM]	IC50 (U-87 MG) [nM]	IC50 (A549) [nM]	further results
COc1ncc(-c2ccc3nc(NC(=O)NCCN(C)C)nn3c2)cc1NS(=O)(=O)c1ccc(F)cc1	220	560	980	800	–
CCN(CC)CCNC(=O)Nc1nc2ccc(-c3cnc(OC)c(NS(=O)(=O)c4ccc(Cl)cc4)c3)cn2n1	120	680	760	680	–
CCN(CC)CCNC(=O)Nc1nc2ccc(-c3cnc(OC)c(NS(=O)(=O)c4ccc(F)cc4)c3)cn2n1	180	370	720	760	IC50 [2]: 14 nM; IC50 [3]: 12 nM; IC50 [4]: 123 nM; Ratio IC50 [5]: 3; LD50 [6]: 513 mg/kg; selectivity ratio [7]: 18; inhibition in vivo at 5 mg/kg (CCRF S-180 [8]): 37.3%; inhibition in vivo at 10 mg/kg (CCRF S-180 [9]): 49%; inhibition in vivo at 30 mg/kg (CCRF S-180 [10]): 53.6%; Activity (Mus musculus): Non-toxic
COc1ncc(-c2ccc3nc(NC(=O)N4CCCC4)nn3c2)cc1NS(=O)(=O)c1ccc(F)cc1	1290	1660	1690	3570	–
CCN(CC)CCNC(=O)Nc1nc2ccc(-c3cnc(OC)c(NS(=O)(=O)c4ccc(F)cc4F)c3)cn2n1	140	740	1060	980	–
COc1ncc(-c2ccc3nc(NC(=O)NC4CC4)nn3c2)cc1NS(=O)(=O)c1ccc(F)cc1	90	300	540	210	Ratio IC50 (HCT-116 [11]): 3; IC50 [2]: 7 nM; IC50 [3]: 16 nM; IC50 [4]: 275 nM; Ratio IC50 [5]: 8; LD50 [6]: 118 mg/kg; selectivity ratio [7]: 4
CCCNC(=O)Nc1nc2ccc(-c3cnc(OC)c(NS(=O)(=O)c4ccc(F)cc4)c3)cn2n1	150	360	420	220	LD50 [6]: 156 mg/kg; selectivity ratio [7]: 5
COc1ncc(-c2ccc3nc(NC(=O)NCCN4CCCCC4)nn3c2)cc1NS(=O)(=O)c1ccc(F)cc1	150	200	1080	610	–
CCN(CC)CCNC(=O)Nc1nc2ccc(-c3cnc(OC)c(NS(=O)(=O)c4ccc(C)cc4)c3)cn2n1	170	410	670	730	–
COc1ncc(-c2ccc3nc(NC(=O)NCC(=O)N4CCOCC4)nn3c2)cc1NS(=O)(=O)c1ccc(F)cc1	490	630	3260	2570	–
COc1ncc(-c2ccc3nc(NC(=O)NCCN4CCN(C)CC4)nn3c2)cc1NS(=O)(=O)c1ccc(F)cc1	260	500	760	1050	–
CNC(=O)Nc1nc2ccc(-c3cnc(OC)c(NS(=O)(=O)c4ccc(F)cc4)c3)cn2n1	180	250	640	230	–
COc1ncc(-c2ccc3nc(NC(=O)NCC(=O)N4CCCC4)nn3c2)cc1NS(=O)(=O)c1ccc(F)cc1	140	2130	1000	2190	–
Cn1c(=O)n(-c2ccc(C(C)(C)C#N)cc2)c2c3cc(-c4cnc5ccccc5c4)ccc3ncc21 [DACTOLISIB]	290	260	770	280	–
COc1ncc(-c2ccc3nc(NC(=O)NCC(=O)N4CCCCC4)nn3c2)cc1NS(=O)(=O)c1ccc(F)cc1	130	570	740	2060	–
COc1ncc(-c2ccc3nc(NC(C)=O)nn3c2)cc1NS(=O)(=O)c1ccc(F)cc1	–	–	–	–	LD50 [6]: 28 mg/kg
COc1ncc(-c2ccc3nc(NC(=O)N(C)C)nn3c2)cc1NS(=O)(=O)c1ccc(F)cc1	760	1560	1780	1190	–
COc1ncc(-c2ccc3nc(NC(=O)NCCN4CCCC4)nn3c2)cc1NS(=O)(=O)c1ccc(F)cc1	230	380	1120	960	–
COc1ncc(-c2ccc3nc(NC(=O)NCCN4CCOCC4)nn3c2)cc1NS(=O)(=O)c1ccc(F)cc1	130	210	560	420	–
